Measured values published in ChEMBL document CHEMBL3632499, “Synthesis and Antiproliferative Activity Evaluation of the Disulfide-Containing Cyclic Peptide Thiochondrilline C and Derivatives” (J Nat Prod, 2015).

Tests used:
Type in all cases: functional
[1] = system: CCRF-CEM; experiment: Antiproliferative activity against human CCRF-CEM cells
Procedure, shortened: (§1)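 Profiled in the National Cancer Institute 60 cancer cell line screen. Reported GI50 is the concentration giving 50% growth inhibition, TGI the concentration giving total growth inhibition, and LC50 the concentration giving 50% net cell killing. Values are averages ± SEM from two independent determinations.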

[2] = system: HL-60(TB); experiment: Antiproliferative activity against human HL-60(TB) cells
Procedure, shortened: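 Tested in the NCI 60 human cancer cell line panel. GI50 is the concentration giving 50% growth inhibition; TGI (total growth inhibition) and LC50 (50% net cell killing) were also derived. Values are the mean ± SEM of two independent determinations.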

[3] = system: K562; experiment: Antiproliferative activity against human K562 cells; procedure, shortened: as §1
[4] = Antiproliferative activity against human MOLT4 cells; procedure, shortened: as §1
[5] = Antiproliferative activity against human RPMI8226 cells; procedure, shortened: as §1
[6] = system: SR; experiment: Antiproliferative activity against human SR cells
Procedure, shortened: (§2)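 Run in the National Cancer Institute 60 cancer cell line panel. Read-outs: GI50, the concentration causing 50% growth inhibition; TGI, the concentration causing total growth inhibition; LC50, the concentration causing 50% net cell killing. Values are averages ± SEM from two independent determinations.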

[7] = system: A549; experiment: Antiproliferative activity against human A549/ATCC cells; procedure, shortened: as §1
[8] = Antiproliferative activity against human EKVX cells; procedure, shortened: as §1
[9] = system: HOP-62; experiment: Antiproliferative activity against human HOP62 cells; procedure, shortened: as §1
[10] = Antiproliferative activity against human HOP92 cells; procedure, shortened: as §1
[11] = system: NCI-H226; experiment: Antiproliferative activity against human NCI-H226 cells; procedure, shortened: as §1
[12] = system: NCI-H23; experiment: Antiproliferative activity against human NCI-H23 cells; procedure, shortened: as §1
[13] = system: NCI-H322M; experiment: Antiproliferative activity against human NCI-H322M cells; procedure, shortened: as §1
[14] = system: NCI-H460; experiment: Antiproliferative activity against human NCI-H460 cells; procedure, shortened: as §1
[15] = system: NCI-H522; experiment: Antiproliferative activity against human NCI-H522 cells; procedure, shortened: as §1
[16] = Antiproliferative activity against human COLO205 cells; procedure, shortened: as §1
[17] = Antiproliferative activity against human HCC2998 cells; procedure, shortened: as §1
[18] = system: HCT-116; experiment: Antiproliferative activity against human HCT116 cells; procedure, shortened: as §1
[19] = system: HCT-15; experiment: Antiproliferative activity against human HCT15 cells; procedure, shortened: as §1
[20] = system: HT-29; experiment: Antiproliferative activity against human HT-29 cells; procedure, shortened: as §1
[21] = system: KM12; experiment: Antiproliferative activity against human KM12 cells; procedure, shortened: as §1
[22] = system: SW-620; experiment: Antiproliferative activity against human SW620 cells; procedure, shortened: as §2
[23] = system: SF-268; experiment: Antiproliferative activity against human SF268 cells; procedure, shortened: as §1
[24] = Antiproliferative activity against human SF295 cells; procedure, shortened: as §1
[25] = Antiproliferative activity against human SF539 cells; procedure, shortened: as §1
[26] = system: SNB-19; experiment: Antiproliferative activity against human SNB19 cells; procedure, shortened: as §2
[27] = system: SNB-75; experiment: Antiproliferative activity against human SNB75 cells; procedure, shortened: as §2
[28] = system: U-251; experiment: Antiproliferative activity against human U251 cells; procedure, shortened: as §2
[29] = Antiproliferative activity against human LOXIMVI cells; details: LOX IMVI; procedure, shortened: as §1
[30] = system: Malme-3M; experiment: Antiproliferative activity against human MALME-3M cells; procedure, shortened: as §1
[31] = system: M14; experiment: Antiproliferative activity against human M14 cells; procedure, shortened: as §1
[32] = read-out: LC50 (the source's name)

## C[C@H](NC(=O)[C@@H]1CSSC[C@@H](NC(=O)c2nc3ccccc3cc2O)C(=O)NCC(=O)N1C)c1ccccc1
[1]
  GI50: 1.9 µM
  TGI: 10.5 µM
[1]; [32]
  CC50: > 50 µM
[2]
  GI50: 1.2 µM
  TGI: 5.1 µM
[2]; [32]
  CC50: 38.8 µM
[3]
  GI50: 0.7 µM
  TGI: 3.1 µM
[3]; [32]
  CC50: > 50 µM
[4]; MOLT-4
  GI50: 0.9 µM
  TGI: 3.3 µM
[4]; MOLT-4, read-out: LC50 (the source's name)
  CC50: > 50 µM
[5]; RPMI-8226
  GI50: 5.7 µM
  TGI: 21.6 µM
[5]; RPMI-8226, read-out: LC50 (the source's name)
  CC50: > 50 µM
[6]
  GI50: 0.2 µM
  TGI: 1.2 µM
[6]; [32]
  CC50: > 50 µM
[7]
  GI50: 7.1 µM
  TGI: 15.7 µM
[7]; [32]
  CC50: 35.3 µM
[8]
  GI50: 3.8 µM
  TGI: 11.8 µM
[8]; [32]
  CC50: 31.4 µM
[9]
  GI50: 12.2 µM
  TGI: 21 µM
[9]; [32]
  CC50: 36.8 µM
[10]; HOP-92
  GI50: 9.7 µM
  TGI: 18.6 µM
[10]; HOP-92, read-out: LC50 (the source's name)
  CC50: 35.6 µM
[11]
  GI50: 8.9 µM
  TGI: 17.4 µM
[11]; [32]
  CC50: 34.2 µM
[12]
  GI50: 5.2 µM
  TGI: 12.6 µM
[12]; [32]
  CC50: 29.7 µM
[13]
  GI50: 7.1 µM
  TGI: 20.1 µM
[13]; [32]
  CC50: > 50 µM
[14]
  GI50: 1.3 µM
  TGI: 8 µM
[14]; [32]
  CC50: 30.5 µM
[15]
  GI50: 3.6 µM
  TGI: 10.5 µM
[15]; [32]
  CC50: 29.1 µM
[16]; COLO 205
  GI50: 1 µM
  TGI: 2.3 µM
[16]; COLO 205, read-out: LC50 (the source's name)
  CC50: 7.2 µM
[17]; HCC 2998
  GI50: 7.9 µM
  TGI: 17.9 µM
[17]; HCC 2998, read-out: LC50 (the source's name)
  CC50: > 50 µM
[18]
  GI50: 1.8 µM
  TGI: 6 µM
[18]; [32]
  CC50: 18.3 µM
[19]
  GI50: 2.6 µM
  TGI: 9.7 µM
[19]; [32]
  CC50: 25.9 µM
[20]
  GI50: 1.2 µM
  TGI: 3.9 µM
[20]; [32]
  CC50: 12.4 µM
[21]
  GI50: 0.6 µM
  TGI: 8.6 µM
[21]; [32]
  CC50: 28.3 µM
[22]
  GI50: 1.9 µM
  TGI: 6.3 µM
[22]; [32]
  CC50: 33.2 µM
[23]
  GI50: 0.4 µM
  TGI: 11.1 µM
[23]; [32]
  CC50: 35.6 µM
[24]; SF-295
  GI50: 7.4 µM
  TGI: 16.3 µM
[24]; SF-295, read-out: LC50 (the source's name)
  CC50: 35.8 µM
[25]; SF-539
  GI50: 2 µM
  TGI: 9.4 µM
[25]; SF-539, read-out: LC50 (the source's name)
  CC50: 27.3 µM
[26]
  GI50: 7.3 µM
  TGI: 19.5 µM
[26]; [32]
  CC50: > 50 µM
[27]
  GI50: 7.7 µM
  TGI: > 50 µM
[27]; [32]
  CC50: > 50 µM
[28]
  GI50: 2.5 µM
  TGI: 7.7 µM
[28]; [32]
  CC50: 20.4 µM
[29]
  GI50: 0.7 µM
  TGI: 1.5 µM
[29]; [32]
  CC50: 3.6 µM
[30]
  GI50: 6.1 µM
  TGI: 14 µM
[30]; [32]
  CC50: 32.3 µM
[31]
  GI50: 0.3 µM
  TGI: 10.3 µM
